Screens (PubChem BioAssay)
Shown is part of a subset that was picked to be rich in hits.
Hsp70 activator: Hsp70 transcriptional activation, primary screen; HeLa Hsp70 promoter luciferase reporter, luminescence; scaled: vehicle 0, proteasome-inhibitor control 100%; activation, % at 10 µM; 200,000 tested, 0.04% active;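 active = activation above the mean across all tested compounds plus 3 SD, cutoff set per campaign, cut at about 5.5% in these data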
L major viab: reduces viability of Leishmania major promastigotes | 200,000 tested, 9% active | inhibition, % at 10 µM | AID 1063 | resazurin fluorescence viability; in the data active = inhibition above about 50%;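 note: promastigotes grown with compound for 44 hours at 28 °C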
T cruzi inh: blocks replication of Trypanosoma cruzi | T. cruzi beta-gal in NIH3T3, luminescence, 90 h | inhibition, % (test concentration not listed) | 300,000 tested, 1.4% active | AID 1885;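 active = mean inhibition across valid replicates above about 55%, limit read from the data; inconclusive = mean below that limit but half or more replicates reach it; inactive = mean below it, under half of replicates reach it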;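 note: signal also drops with host cell toxicity which is not excluded here; higher percent means less beta-gal luminescence so fewer parasites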
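System: NIH/3T3 fibroblasts plus reporter T. cruzi. Medium: DMEM plus 2% FBS. Probe or stimulus: 5000 reporter trypomastigotes per well. Compound: single 50 nL compound addition per well in DMSO. Incubation: co-culture of at least 90 h after 3 h attachment. Detection: GalScreen β-gal luminescence, detergent lysis, 60 min. Evaluation: parasite load inhibition, %.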
HSF1 inhib: HSF1 inhibition; NIH3T3-HGL HSE-luciferase, MG132-induced, luminescence 8 h; hits give low values; 300,000 tested, 0.77% active; activity change, negative = inhibition, % at 7.5 µM (by protocol); AID 2098;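 active = more than half of replicate wells show activity change below -50%, luminescence cut by over half; inconclusive = some wells, but at most half, below -50%; inactive = no replicate well below -50%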;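 note: luciferase reports HSF-1 transcriptional activity via heat shock element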
HSF1 activator: increases HSF-1 driven luciferase reporter signal. NIH3T3-HGL HSF-1 luciferase reporter, MG132, 8 h; 100% = twice DMSO control signal. activation, % at 9 µM. 300,000 tested, 1.7% active. AID 504408;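 active = mean replicate activation of at least 50% with a set share of replicates each reaching 50%; inconclusive = only one of those two conditions met; inactive = mean below 50% and too few replicates reaching it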
A number is an active result; . = inactive; ? = inconclusive; / = not tested or not shown.

SMILES	Hsp70 activator	L major viab	T cruzi inh	HSF1 inhib	HSF1 activator
O=C(c1ccc(Cl)c(S(=O)(=O)Nc2ccccc2C(=O)N2CCc3ccccc3C2)c1)N1CCc2ccccc2C1	.	78.1	.	.	.
CC(C)(C)n1nnnc1C(c1cccc(C#N)c1)N1CCC(Cc2ccccc2)CC1 (configuration not stated)	.	83	81	.	.
Cn1c2c(c(=O)n(C)c1=O)C(CC(=O)Nc1ccccc1)C(=O)N2 (configuration not stated)	.	.	.	-67	.
N=C(N)N1CCN(Cc2ccccc2)CC1	.	.	.	.	.
Cc1ccc(N(C(=O)Cn2nnc3ccccc32)C(C(=O)NC2CCCCC2)c2cn(C)nc2C)cc1 (configuration not stated)	.	.	.	.	.
CCNC(=S)N=Nc1c(O)[nH]c2ccc(C(C)C)cc12	.	77.6	.	.	.
CCC(=O)NC(c1ccco1)c1cc(Cl)c2cccnc2c1O (configuration not stated)	.	.	62.7	-72.4	.
CC(C)(C)n1nnnc1C(c1ccc(C#N)cc1)N1CCCC2(CCCCC2)C1 (configuration not stated)	.	78	.	.	.
CC(C)NS(=O)(=O)c1ccc(OCC(=O)NCC2CCCO2)c(Cl)c1 (configuration not stated)	.	.	.	.	.
Cc1ccc(/C=N/n2c(C)nnc2C)o1	.	.	.	.	.
CC(=O)NC(Cc1ccccc1C)C(=O)NC1CCN(c2ncccc2[N+](=O)[O-])CC1 (configuration not stated)	.	.	.	.	.
Cc1ccc(C(=O)c2c(NC(=O)CSc3nnc(N)s3)sc3c2CCCC3)cc1	.	76	.	.	.
CC(C)CC(NS(=O)(=O)c1ccc2c(c1)oc(=O)n2C)C(=O)NC1CCCc2ccccc21 (configuration not stated)	.	.	.	.	62
CSc1ccc(-c2nc(CSCC(=O)NCCCN3CCOCC3)c(C)o2)cc1	.	.	.	.	.
COc1ccc(/C=C/C(=O)c2ccc(C(=O)/C=C/c3ccc(OC)c(OC)c3)cc2)cc1OC	/	/	?	.	.
COc1ccc(NC(=O)Cc2c(C)n(C(=O)c3ccc(Cl)cc3)c3ccc(OC)cc23)cc1	.	.	.	.	.
CC(=O)NC/C(C)=N\Nc1ccc([N+](=O)[O-])cc1	.	62.7	.	.	.
Cc1ccc(-c2nc(CSCC(=O)NCC3CCCO3)c(C)o2)cc1 (configuration not stated)	/	/	.	.	.
CCCC1=[N+](CC)CCn2c(C)ccc21	.	.	.	/	/
Cc1c(CC(=O)N2C[C@H]3C[C@@H](C2)c2cccc(=O)n2C3)c(=O)oc2cc3occ(C(C)(C)C)c3cc12	/	/	.	.	.
CCOC(=O)N1CCN(Cc2c(NC(=O)c3ccco3)sc(C)c2C)CC1	.	.	.	.	99
COc1ccccc1OCCCCCNCCO	.	.	.	.	.
COc1nc(Nc2cccc(C(F)(F)F)c2)nc(OC)n1	.	.	.	.	58.8
Cc1ccc(-c2n[nH]c(=S)n2/N=C/c2c(C)[nH]n(-c3ccccc3)c2=O)cc1	.	.	.	.	.
CCOC(=O)c1sc2nc(CN3CCCCC3)nc(Cl)c2c1C	.	.	.	/	/
SMILES	Hsp70 activator	L major viab	T cruzi inh	HSF1 inhib	HSF1 activator
CCOC(=O)N1CCC(N2CCN(S(=O)(=O)CC)CC2)CC1	.	94	.	.	.
Nc1cc(N)nc(SCC(=O)Nc2cc(S(=O)(=O)N3CCOCC3)ccc2Cl)n1	/	/	.	.	.
COc1ccccc1-c1cc(C(F)(F)F)nc(NCc2cccs2)n1	.	.	.	.	.
Nc1ccc(N=Nc2ccccc2)c(N)n1	.	.	.	.	.
Cc1sc(NC(=O)CN2CCCC2)nc1-c1ccc2c(c1)CCN2C(=O)c1cccc(F)c1	/	/	.	.	.
CCOC(=O)N1CCN(S(=O)(=O)c2ccc3c(c2)OCC(=O)N3)CC1	.	.	.	-52	.
Cn1cc([N+](=O)[O-])c(C(=O)Nc2sc3c(c2C#N)CCC3)n1	/	/	.	.	189.9
N/C(=N\OC(=O)COc1ccc2ccccc2c1Br)c1ccncc1	.	.	56	.	?
Cc1cccnc1NCc1ccc(O)c2ncccc12	.	57.7	.	.	.
CCOC(=O)Cc1ncccc1C(=O)Nc1ccc(Oc2ccccc2)cc1	.	.	.	.	.
CCN(CC)C(=O)Cn1cc(C(=O)C(=O)NCc2ccco2)c2ccccc21	.	.	.	.	.
COCCOc1cnn(-c2cc(Oc3ccc(C)cc3)ncn2)c(=O)c1Cl	.	.	.	.	.
O=C(CSc1n[nH]c(-c2ccccc2F)n1)NCC(=O)Nc1ccc(F)c(F)c1F	.	.	.	.	.
C=CCN1C(=Nc2cccnc2)SCC1(O)c1ccc(C)cc1 (configuration not stated)	.	61.1	.	.	.
Cn1c(NCCCN2CCOCC2)nc2c1c(=O)n(Cc1ccc(Cl)cc1Cl)c(=O)n2C	.	90.1	.	.	.
O=C(/C=C/c1cc[n+](CC(=O)c2ccc3cccc4c3c2CC4)cc1)c1ccc2cccc3c2c1CC3	/	/	62.8	.	.
CC(C)Oc1cccc(C(=O)C2CCCN(Cc3cnc(N4CCCC4)s3)C2)c1 (configuration not stated)	.	.	82	.	.
CCc1ccccc1NC(=O)C(CC)Sc1nc2cc3c(cc2c(=O)n1Cc1ccco1)OCO3 (configuration not stated)	.	100	.	.	.
COc1cc(OC)c(CN2CCC(Cc3ccccc3)CC2)cc1Br	/	/	.	.	.
COc1ccc(-c2cc(C(F)(F)F)nc(N3CCCCC3)n2)cc1OC	.	.	.	.	.
N=c1c2c(-c3ccccc3)c(-c3ccccc3)n(Cc3ccccc3)c2ncn1CCCn1ccnc1	.	100.4	59.7	.	.
C=C1CCC[C@]2(C)C[C@H]3OC(=O)C(CNC(C)(CO)CO)[C@H]3CC12 (some centres not stated)	/	/	.	.	74
NS(=O)(=O)c1ccc(Nc2ncccc2[N+](=O)[O-])cc1	.	75.1	.	.	.
CCC(=O)Nc1cccc(NC(=O)c2ccc(C)cc2Cl)c1	.	.	.	.	.
CCOC(=O)c1c(NC(=O)c2ccco2)sc2c1CCCC2	.	.	.	.	.
Cc1ccc(CNC(=O)c2cc(=O)c3ccccc3o2)cc1	/	/	.	.	.
CCOc1ccc(C(=O)N/N=C(\c2ccccc2)c2ccccn2)cc1	.	99	.	.	.
CCCN1CCCc2cc(CN)ccc21	.	100.0	89.0	/	/
Cc1csc(NC(=O)c2nc3nc(C)cc(C)n3n2)n1	.	77	.	.	61
